Data on three substances can be found in paper PMC3411050 (The Journal of Biological Chemistry, 2012).

A word on the LD50: it is the dose at which mortality reaches 50%. Higher therefore signals lower toxicity. As a reminder, the IC50 is the point on the concentration scale where inhibition reaches its midpoint.

Data set [1] has as its target GABAA receptor α2β3γ2 (Rattus norvegicus, UniProt P18508+P23576+P63079). The experiment in a line: Two-electrode voltage clamp on recombinant GABAA receptors in Xenopus oocytes. It counts as cell-based. To be noted: up to 10 μM. (In general: In two-electrode clamp one electrode senses voltage and the other passes current.)
Data set [2] concerns adult male mice of BALB/c line. The experiment in a line: Lethal effect of azemiopsin on mice. It counts as in vivo, mouse. To be noted: intraperitoneal injection, solution in water, doses 2–10 mg/kg. Summed up:
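Adult male BALB/c mice (18–22 g) were kept on a 12/12-h light/dark cycle with food and water ad libitum. The test compound, dissolved in water, was given intraperitoneally at 2, 2.7, 4, 8 and 10 mg/kg body weight.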

Data set [3] addresses GABAA receptor α1β3γ2 (Rattus norvegicus, UniProt P18508+P62813+P63079). The experiment in a line: Two-electrode voltage clamp on recombinant GABAA receptors in Xenopus oocytes. It counts as cell-based. The note with it: up to 100 μM.
Data set [4] concerns the target human muscle-type nAChR, adult form (α1β1ϵδ) (Homo sapiens, UniProt P02708+P11230+Q04844+Q07001). It counts as cell-based. To be noted: human muscle-type nAChR in oocytes; washing for 2 min. In a few lines:
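Human α1, β1, δ and ε (adult) or γ (fetal) subunit cDNAs were injected into the oocyte nucleus, and two-electrode voltage clamp was run 2–3 days later. Cells received 5 s pulses of 5 μM ACh every 2 min. After stabilization, the test compound was applied at varied concentrations for at least 1 min, the ACh response was retested, and recovery was followed over several minutes.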

Data set [5] has as its target T1, 5-HT3AB receptor (Homo sapiens, UniProt O95264+P46098).
T1 sequence (P46098 24-478): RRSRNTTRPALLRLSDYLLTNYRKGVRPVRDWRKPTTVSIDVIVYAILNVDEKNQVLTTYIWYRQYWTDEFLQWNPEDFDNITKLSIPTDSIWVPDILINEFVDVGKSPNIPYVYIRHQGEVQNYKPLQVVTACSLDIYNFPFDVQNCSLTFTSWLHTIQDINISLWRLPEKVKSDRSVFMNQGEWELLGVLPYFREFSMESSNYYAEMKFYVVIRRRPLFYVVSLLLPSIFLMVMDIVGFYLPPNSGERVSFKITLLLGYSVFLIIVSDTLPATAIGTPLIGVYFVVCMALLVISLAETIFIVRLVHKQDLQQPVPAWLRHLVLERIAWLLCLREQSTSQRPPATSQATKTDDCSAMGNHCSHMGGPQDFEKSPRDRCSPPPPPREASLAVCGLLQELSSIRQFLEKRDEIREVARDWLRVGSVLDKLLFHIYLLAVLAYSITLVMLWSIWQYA
T1 sequence (O95264 22-441): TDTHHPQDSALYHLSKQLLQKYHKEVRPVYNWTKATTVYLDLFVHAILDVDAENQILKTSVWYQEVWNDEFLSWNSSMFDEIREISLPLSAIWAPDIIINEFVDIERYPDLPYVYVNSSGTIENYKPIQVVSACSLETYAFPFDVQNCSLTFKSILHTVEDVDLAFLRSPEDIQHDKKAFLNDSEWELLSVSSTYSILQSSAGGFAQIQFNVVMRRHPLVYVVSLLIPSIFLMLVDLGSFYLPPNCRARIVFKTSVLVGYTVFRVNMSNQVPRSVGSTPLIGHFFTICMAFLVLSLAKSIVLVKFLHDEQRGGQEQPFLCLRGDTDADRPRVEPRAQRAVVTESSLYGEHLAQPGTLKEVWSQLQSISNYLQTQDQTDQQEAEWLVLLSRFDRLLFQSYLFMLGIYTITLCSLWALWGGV
Nature of the data set: Current recording on 5-HT3 receptors in Xenopus oocytes. Type of data set: cell-based. To be noted: concentrations up to 10 μM. Summed up:
(§1)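 Human 5-HT3A (with 5-HT3B for the heteromer) subunit cRNA was transcribed in vitro from cDNA and injected into Xenopus oocytes. Currents were recorded 1–4 days after injection.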

In data set [6] the target is T2, 5-HT3A receptor (Homo sapiens, UniProt P46098).
T2 sequence (P46098 24-478): T1 sequence (P46098 24-478)
The description is as above. The note with it: concentrations up to 10 μM. It counts as cell-based. Summed up:
as §1

Data set [7] concerns the target T3, T. californica nAChR (Tetronarce californica, UniProt P02710+P02712+P02714+P02718). Type of data set: binding, Torpedo californica. The note with it: Torpedo nAChR, from two-site IC50 values.
Data set [8] has as its target T4, Human α7 nAChR (Homo sapiens, UniProt P36544). To be noted: read-out: IC50, inhibition of α-bungarotoxin binding; cited from earlier work.
Data set [9] concerns the target T3, T. californica nAChR. To be noted: read-out: IC50, inhibition of α-bungarotoxin binding; cited from earlier work.
The target of data set [10] is T5, A. californica AChBP (Aplysia californica, UniProt Q8WSF8).
T5 sequence (Q8WSF8 18-236 limits assumed): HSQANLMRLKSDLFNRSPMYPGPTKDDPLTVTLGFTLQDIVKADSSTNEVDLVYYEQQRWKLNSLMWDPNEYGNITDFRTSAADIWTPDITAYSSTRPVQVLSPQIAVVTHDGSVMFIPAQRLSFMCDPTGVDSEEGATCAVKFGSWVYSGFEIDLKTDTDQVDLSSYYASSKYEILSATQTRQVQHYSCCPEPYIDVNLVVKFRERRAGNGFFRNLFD
The note with it: read-out: IC50, inhibition of α-bungarotoxin binding.

In data set [11] the target is L. stagnalis AChBP (Lymnaea stagnalis, UniProt P58154). To be noted: read-out: IC50, inhibition of α-bungarotoxin binding.
Data set [12] concerns the target T4, Human α7 nAChR. To be noted: read-out: IC50, inhibition of α-bungarotoxin binding.

Where two headings read alike, the source gives them in different places. Where no end group is shown, it is not given here.

T4 sequence (P36544 23-502): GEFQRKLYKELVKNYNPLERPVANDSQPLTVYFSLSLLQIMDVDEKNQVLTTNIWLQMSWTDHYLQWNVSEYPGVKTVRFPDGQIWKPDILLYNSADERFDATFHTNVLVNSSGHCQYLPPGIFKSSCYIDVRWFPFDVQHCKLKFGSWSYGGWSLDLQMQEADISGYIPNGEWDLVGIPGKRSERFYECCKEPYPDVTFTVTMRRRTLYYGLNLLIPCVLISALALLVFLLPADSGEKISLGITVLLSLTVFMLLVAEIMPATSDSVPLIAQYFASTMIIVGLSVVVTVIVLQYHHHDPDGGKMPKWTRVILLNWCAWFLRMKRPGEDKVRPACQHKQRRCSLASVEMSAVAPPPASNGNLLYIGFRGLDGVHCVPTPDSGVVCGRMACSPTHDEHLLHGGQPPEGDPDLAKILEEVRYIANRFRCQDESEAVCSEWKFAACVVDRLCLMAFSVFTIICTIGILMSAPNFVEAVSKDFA
T3 sequence (P02710 25-461): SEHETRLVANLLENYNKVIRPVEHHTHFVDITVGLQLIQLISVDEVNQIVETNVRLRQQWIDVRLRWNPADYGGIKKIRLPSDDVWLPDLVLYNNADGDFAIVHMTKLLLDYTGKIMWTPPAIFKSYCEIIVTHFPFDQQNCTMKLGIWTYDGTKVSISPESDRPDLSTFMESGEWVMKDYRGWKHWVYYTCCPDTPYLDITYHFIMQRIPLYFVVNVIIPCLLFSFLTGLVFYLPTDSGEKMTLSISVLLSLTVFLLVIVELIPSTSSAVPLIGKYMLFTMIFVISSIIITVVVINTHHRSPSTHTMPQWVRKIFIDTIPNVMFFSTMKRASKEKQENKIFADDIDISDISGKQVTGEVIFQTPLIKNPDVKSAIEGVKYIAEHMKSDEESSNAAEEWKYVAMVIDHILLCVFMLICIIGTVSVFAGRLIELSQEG
T3 sequence (P02712 25-493 partner): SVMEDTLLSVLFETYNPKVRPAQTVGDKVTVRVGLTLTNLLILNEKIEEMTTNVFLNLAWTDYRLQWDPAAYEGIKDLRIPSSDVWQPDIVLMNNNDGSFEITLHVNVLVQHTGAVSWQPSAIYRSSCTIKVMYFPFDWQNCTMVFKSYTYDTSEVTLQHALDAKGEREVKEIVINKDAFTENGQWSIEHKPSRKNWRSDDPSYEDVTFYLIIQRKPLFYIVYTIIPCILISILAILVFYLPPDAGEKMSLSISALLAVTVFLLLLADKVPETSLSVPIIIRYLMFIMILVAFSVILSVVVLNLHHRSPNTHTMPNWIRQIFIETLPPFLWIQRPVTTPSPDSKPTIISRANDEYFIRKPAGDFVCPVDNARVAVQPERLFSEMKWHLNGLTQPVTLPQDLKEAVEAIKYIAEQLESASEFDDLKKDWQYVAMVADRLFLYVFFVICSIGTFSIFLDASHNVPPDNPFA
T3 sequence (P02714 18-506): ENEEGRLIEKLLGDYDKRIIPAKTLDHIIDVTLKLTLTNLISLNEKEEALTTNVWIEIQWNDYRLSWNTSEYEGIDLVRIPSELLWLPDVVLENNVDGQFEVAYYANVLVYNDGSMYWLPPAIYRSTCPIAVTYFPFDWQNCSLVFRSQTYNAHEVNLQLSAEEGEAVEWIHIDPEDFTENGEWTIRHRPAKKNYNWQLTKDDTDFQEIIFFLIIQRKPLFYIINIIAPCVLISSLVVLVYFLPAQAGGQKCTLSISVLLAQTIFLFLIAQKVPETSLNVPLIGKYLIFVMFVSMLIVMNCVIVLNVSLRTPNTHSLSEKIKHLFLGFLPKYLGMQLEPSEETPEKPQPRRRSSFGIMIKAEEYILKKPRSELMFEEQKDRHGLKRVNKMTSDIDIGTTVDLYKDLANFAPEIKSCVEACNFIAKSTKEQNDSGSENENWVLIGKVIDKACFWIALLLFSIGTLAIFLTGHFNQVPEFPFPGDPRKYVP
T3 sequence (P02718 22-522): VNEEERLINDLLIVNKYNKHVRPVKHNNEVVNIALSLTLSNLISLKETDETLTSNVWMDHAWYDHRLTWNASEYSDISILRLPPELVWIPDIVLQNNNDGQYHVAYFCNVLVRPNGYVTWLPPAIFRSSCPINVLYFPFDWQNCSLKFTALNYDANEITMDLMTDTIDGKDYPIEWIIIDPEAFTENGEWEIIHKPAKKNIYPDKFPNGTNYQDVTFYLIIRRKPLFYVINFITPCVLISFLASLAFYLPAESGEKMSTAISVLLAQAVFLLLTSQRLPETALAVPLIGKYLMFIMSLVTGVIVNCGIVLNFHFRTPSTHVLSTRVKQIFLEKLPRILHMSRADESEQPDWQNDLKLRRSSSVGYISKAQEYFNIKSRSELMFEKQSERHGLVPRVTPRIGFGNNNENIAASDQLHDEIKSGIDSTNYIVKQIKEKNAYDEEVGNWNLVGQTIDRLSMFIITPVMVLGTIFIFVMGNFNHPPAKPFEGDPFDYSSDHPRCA
human muscle-type nAChR, adult form (α1β1ϵδ), sequence (P02708 21-457): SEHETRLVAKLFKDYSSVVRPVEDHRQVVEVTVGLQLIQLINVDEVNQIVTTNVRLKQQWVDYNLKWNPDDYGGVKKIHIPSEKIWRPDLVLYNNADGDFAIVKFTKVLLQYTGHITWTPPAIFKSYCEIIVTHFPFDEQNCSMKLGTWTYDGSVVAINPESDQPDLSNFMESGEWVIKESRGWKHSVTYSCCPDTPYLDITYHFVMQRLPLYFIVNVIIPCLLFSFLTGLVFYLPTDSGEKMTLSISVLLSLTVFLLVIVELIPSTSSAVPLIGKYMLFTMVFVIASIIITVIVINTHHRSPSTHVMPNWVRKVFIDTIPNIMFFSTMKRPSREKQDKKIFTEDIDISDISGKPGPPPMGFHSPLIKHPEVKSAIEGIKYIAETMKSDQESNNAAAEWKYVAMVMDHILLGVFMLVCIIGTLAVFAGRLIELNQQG
human muscle-type nAChR, adult form (α1β1ϵδ), sequence (P11230 24-501 partner): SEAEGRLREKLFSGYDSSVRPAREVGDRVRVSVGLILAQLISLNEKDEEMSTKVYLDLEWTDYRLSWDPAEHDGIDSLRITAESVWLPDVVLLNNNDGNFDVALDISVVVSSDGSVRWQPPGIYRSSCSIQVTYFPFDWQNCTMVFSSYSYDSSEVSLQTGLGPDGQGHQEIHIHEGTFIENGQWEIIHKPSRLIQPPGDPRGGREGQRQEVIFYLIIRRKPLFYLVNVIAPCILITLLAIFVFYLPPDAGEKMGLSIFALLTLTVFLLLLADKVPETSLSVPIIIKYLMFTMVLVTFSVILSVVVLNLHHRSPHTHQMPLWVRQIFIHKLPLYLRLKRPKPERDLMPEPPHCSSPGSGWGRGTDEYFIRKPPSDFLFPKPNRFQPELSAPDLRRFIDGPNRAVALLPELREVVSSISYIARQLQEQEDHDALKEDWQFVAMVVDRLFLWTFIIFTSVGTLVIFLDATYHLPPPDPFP
human muscle-type nAChR, adult form (α1β1ϵδ), sequence (Q04844 21-493): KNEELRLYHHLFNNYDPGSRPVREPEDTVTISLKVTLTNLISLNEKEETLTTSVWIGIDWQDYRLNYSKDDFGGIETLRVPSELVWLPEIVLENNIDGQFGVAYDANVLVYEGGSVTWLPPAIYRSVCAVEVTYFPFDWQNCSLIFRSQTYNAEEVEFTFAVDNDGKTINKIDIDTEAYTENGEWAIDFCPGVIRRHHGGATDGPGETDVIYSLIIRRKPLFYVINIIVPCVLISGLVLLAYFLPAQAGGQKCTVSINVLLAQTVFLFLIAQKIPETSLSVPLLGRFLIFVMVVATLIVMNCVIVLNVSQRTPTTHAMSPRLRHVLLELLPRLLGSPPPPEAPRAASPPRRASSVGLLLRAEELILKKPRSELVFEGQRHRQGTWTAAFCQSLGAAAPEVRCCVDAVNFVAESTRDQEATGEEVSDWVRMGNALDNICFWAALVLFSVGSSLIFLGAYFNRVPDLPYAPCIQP
human muscle-type nAChR, adult form (α1β1ϵδ), sequence (Q07001 22-517): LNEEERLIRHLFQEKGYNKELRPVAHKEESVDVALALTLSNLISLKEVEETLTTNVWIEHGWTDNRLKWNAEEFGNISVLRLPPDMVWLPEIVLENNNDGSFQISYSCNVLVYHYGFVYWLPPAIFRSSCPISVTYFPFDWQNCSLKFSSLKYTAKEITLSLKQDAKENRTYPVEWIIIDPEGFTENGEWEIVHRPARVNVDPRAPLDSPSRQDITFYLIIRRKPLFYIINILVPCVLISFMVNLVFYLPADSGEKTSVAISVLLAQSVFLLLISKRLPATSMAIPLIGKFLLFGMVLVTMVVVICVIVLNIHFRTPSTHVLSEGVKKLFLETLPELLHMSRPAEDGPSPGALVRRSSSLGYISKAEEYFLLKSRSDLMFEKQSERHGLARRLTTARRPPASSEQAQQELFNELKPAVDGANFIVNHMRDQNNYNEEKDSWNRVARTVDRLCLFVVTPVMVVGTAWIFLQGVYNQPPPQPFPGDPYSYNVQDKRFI
L. stagnalis AChBP, sequence (P58154 20-229): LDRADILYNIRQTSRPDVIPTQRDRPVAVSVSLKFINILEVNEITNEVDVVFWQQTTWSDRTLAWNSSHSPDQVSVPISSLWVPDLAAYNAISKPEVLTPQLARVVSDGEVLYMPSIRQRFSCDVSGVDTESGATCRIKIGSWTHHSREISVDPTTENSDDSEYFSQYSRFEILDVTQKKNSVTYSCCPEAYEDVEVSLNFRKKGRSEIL

For DNWWPKPPHQGPRPPRPRPKP [Azemiopsin], the “effect on GABAA receptor currents” value in [1] and in data set [3] was “no significant effects” in each case. The substance further gave an LD50 in data set [2] of 2.6 ± 0.3 mg/kg. The “recovery of the ACh response after washing out the toxin” value in [4] was “complete recovery”. Moreover, the “effect at 5-HT3AB receptors” value in [5] is “no effects”. In addition, in [6], the “effect at 5-HT3A receptors” value is on record as “no effects”. Also, the “difference in the affinity between the two binding sites (α1/γ and α1/δ)” value in data set [7] is reported as 27 fold.
On to Neurotoxin II Naja oxiana, for which the results for the IC50 in data set [8] and in data set [9] were more than 4000 nM and 3 nM, respectively.
On to α-Cobratoxin, for which the IC50 in [10] worked out at 58 ± 2 nM; in data set [11] it was 2 ± 0.2 nM; in data set [12], 105 ± 10 nM.
